# Results pooled from the literature.
# Protocols differ between the studies behind these lines.
# Target: Mitogen-activated protein kinase 1 (MAPK1, Homo sapiens, UniProt P28482)
Structure (SMILES),assay,conditions,endpoint,result
Cc1ccc(NC(=O)c2ccc(CN3CCN(C)CC3)cc2)cc1Nc1nc(-c2cccnc2)cs1,cell-free assay,0.5 µM,remaining signal,91.6%
CCN(CC)CCNC(=O)c1c(C)[nH]c(/C=C2\C(=O)Nc3ccc(F)cc32)c1C,"enzyme activity, inhibitor",10 µM,inhibition,1%
CC(C)(C)c1nc(-c2cccc(NS(=O)(=O)c3c(F)cccc3F)c2F)c(-c2ccnc(N)n2)s1,"enzyme activity, inhibitor, radiometric",1 µM,remaining activity,88%
Cc1cc(NC(=O)c2cccc3cc(-c4cccc5[nH]nc(N)c45)ccc23)ccc1F,"enzyme activity, inhibitor",0.1 µM,activity vs control,100%
COc1cc2ncnc(Nc3ccc(Oc4ccccc4)c(C)c3C)c2cc1OC,"enzyme activity, inhibitor",1 µM,inhibition,-2%
Cc1cnc(NC2CCOCC2)nc1-n1cnc(C(=O)NC(CN)c2cc(F)cc(Cl)c2)c1 (stereo not drawn),"enzyme activity, inhibitor, radiometric",1 µM,remaining activity,2%
Cc1ccc(Nc2nccc(N(C)c3ccc4c(C)n(C)nc4c3)n2)cc1S(N)(=O)=O,"enzyme activity, inhibitor",10 µM,inhibition,-2%
CC(C)(C)C(=O)c1sc(NC2CCCCC2)nc1N,"enzyme activity, inhibitor",10 µM,remaining activity,95%
CCc1ccccc1C(=O)Nc1n[nH]c2c(C)c(F)c(C3C(C#N)=C(C)N(C)C(C)=C3C#N)cc12,"cell-free assay, competition with immobilised ligand",1 µM,remaining binding,86%
Nc1ncnc2occ(-c3ccc(NC(=O)Nc4cc(C(F)(F)F)ccc4F)cc3)c12,"cell-free assay, inhibitor",20 µM,remaining signal,100%
CN(C)C1CCN(CC#Cc2nn(C3CCCC3)c3nc(NCc4ccccc4)ncc23)C1 (stereo not drawn),"enzyme activity, inhibitor, FRET",10 µM,inhibition,2%
N#CCCc1ccc2c(c1)-c1[nH]c3ccc([N+](=O)[O-])cc3c1CC(=O)N2,cell-free assay,0.5 µM,remaining signal,119%
CO[C@@H](C)c1c(Nc2ccc([C@@H](N(C)C(=O)C3CCS(=O)(=O)CC3)C(F)(F)F)cc2)cnc2cc(Cl)nn12,"cell-free assay, competition with immobilised ligand",1 µM,remaining binding,100%
Cc1sc(C(=O)NC2COC2)cc1-n1cc(NC(=O)Nc2c(F)cccc2Cl)cn1,"enzyme activity, inhibitor",10 µM,remaining activity,90.8%
FC(F)c1nc2ccccc2n1-c1nc(N2CCOCC2)nc(N2CCOCC2)n1,"enzyme activity, inhibitor",10 µM,remaining activity,105%
CC(C)(O)[C@H]1CC[C@H](Nc2ccc3ncc(-c4cccc(C(F)(F)F)c4)n3n2)CC1,"enzyme activity, inhibitor",1 µM,remaining activity,96%
CNCc1ccccc1-c1csc([C@@H](C)Nc2nc(C)nc3cc(OC)c(OC)cc23)c1,"cell-free assay, competition with immobilised ligand",1 µM,remaining binding,78%
O=C1Cc2c([nH]c3ccc(Br)cc23)-c2ccccc2N1,cell-free assay,0.5 µM,remaining signal,90.5%
CCCOc1ccc(OC)c(F)c1C(=O)c1ccc(C(=O)N[C@@H]2CNC[C@H]2NC(=O)c2ccc3[nH]ncc3c2)cc1,"enzyme activity, inhibitor",10 µM,remaining activity,86%
Cc1ccc(NC(=O)c2ccc(C)c(C(F)(F)F)c2)cc1C#Cc1nn(C2CCC(O)CC2)c2ncnc(N)c12 (stereo not drawn),cell-free assay,10 µM,remaining signal,108%
CSc1nc(C)c(-c2ccnc(Nc3ccc(N4CCOCC4)cc3)c2)[nH]1,"enzyme activity, inhibitor",10 µM,inhibition,5.3%
Cc1noc([C@H]2C[C@@H](c3ccc(C(F)(F)F)cc3)CN(C(=O)N3CCS(=O)(=O)C3)C2)n1,"cell-free assay, competition with immobilised ligand",1 µM,remaining binding,100%
CCN(CC)c1ccc(C2=NNC(=O)CC2C)cc1[N+](=O)[O-] (stereo not drawn),"enzyme activity, inhibitor",10 µM,remaining activity,100%
COc1cc(Nc2cnc(C#N)c(O[C@H](C)CN(C)C)n2)ncc1-c1cnn(C)c1,"enzyme activity, inhibitor, radiometric",10 µM,remaining activity,80%
CCOCCn1cc(C(=O)Nc2ccc(-n3nc(-c4cccnc4)cc3C(F)(F)F)cn2)ccc1=O,"cell-free assay, competition with immobilised ligand",1 µM,remaining binding,100%
CC(C)c1ccc(NC(=O)c2cccs2)c(-c2nc3ccccc3[nH]c2=O)c1,"enzyme activity, inhibitor",1 µM,activity vs control,110%
CNc1cccc2cc(C(=O)Nc3ccc(C(=O)O)cc3)c(=O)[nH]c12,"enzyme activity, inhibitor",10 µM,inhibition,1.3%
COc1ccc2c(c1)O[C@H](c1ccc(OC)c(OC)c1)C[C@@H]2NC(=O)C1(c2ccc3c(c2)OC(F)(F)O3)CC1,"cell-free assay, competition with immobilised ligand",1 µM,remaining binding,99%
O=C1Nc2ccc(Cl)cc2C1=Cc1cc(Cl)c(O)c(Cl)c1,cell-free assay,0.5 µM,remaining signal,84.3%
Cc1cc(-n2nc(Cc3cc(F)cc(C(F)(F)F)c3)nc2C)ccc1C(N)=O,"cell-free assay, competition with immobilised ligand",1 µM,remaining binding,100%
COc1cc2c(cc1OC)-c1[nH]nc(Nc3cccc(F)c3)c1C2,cell-free assay,0.5 µM,remaining signal,85.1%
O=C(NCCCC1CCCCC1)c1ccc(CNC(=O)c2cnn(-c3ccccc3)c2C(F)(F)F)cc1,"cell-free assay, competition with immobilised ligand",0.1 µM,remaining binding,93%
CC/C(=N\NC(=O)NCc1cccc(O)c1)c1ccc(O)c(C)c1O,"enzyme activity, inhibitor",0.1 µM,inhibition,-10.1%
